High-throughput results from PubChem.
Most compounds without a hit are left out; they make up all but 2.6% or so of the library.
esBAF inh = inhibitors of esBAF chromatin remodeling in mouse ES cells | reporter increase, % at 12.5 µM | actives 2% (n = 350,000) | Bmi1-luciferase knock-in reporter, 24 h; 100% = twice the neutral-well signal; in the data active = activation above about 40%;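 note: 0% = median of the plate's neutral control wells and 100% = double that signal; a rise in the Bmi1 reporter signal indicates esBAF inhibition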
ARFGAP1 inhibitor = inhibits rat ARF GTPase activating protein 1. Q62848. actives 0.26% (n = 360,000). Arfgap1-stimulated ARF1 GTP hydrolysis, GDP FP detection. inhibition, % at 16.5 µM;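 active = inhibition above a per-plate limit, mean inhibition of low control wells plus 3 SD, cut at about 25% in these data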;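 note: 0% = DMSO wells with enzyme and 100% = wells lacking Arfgap1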
Target sequence (Q62848 1-136 limits assumed): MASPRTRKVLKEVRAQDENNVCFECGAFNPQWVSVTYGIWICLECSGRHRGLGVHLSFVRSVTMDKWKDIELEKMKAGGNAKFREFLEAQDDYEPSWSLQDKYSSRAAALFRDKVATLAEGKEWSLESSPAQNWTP
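Replicates: Single well per compound | Assay system: Truncated rat Arfgap1 GAP domain | Control set: No-Arfgap1 wells (100%) versus DMSO full-reaction wells (0%) | Times: Enzyme reaction 120 min at 25 °C after 20 min preincubation | Reagent: Human ARF1(Δ1-17)-GTP substrate | Measured by: Tracer-displacement fluorescence polarization with EDTA stop, 620/688 nm | Measure: Percent inhibition of Arfgap1-stimulated GTP hydrolysis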
ASAP1 GAP inh = blocks human ASAP1-stimulated Arf1 GTP hydrolysis | GDP FP detection | inhibition, % at 16.5 µM | AID 624377 | actives 0.19% (n = 360,000); in the data active = inhibition above about 25%;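 note: 0% = vehicle with enzyme and substrate and 100% = no enzyme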
Target sequence (Q9ULH1 325-724 limits assumed): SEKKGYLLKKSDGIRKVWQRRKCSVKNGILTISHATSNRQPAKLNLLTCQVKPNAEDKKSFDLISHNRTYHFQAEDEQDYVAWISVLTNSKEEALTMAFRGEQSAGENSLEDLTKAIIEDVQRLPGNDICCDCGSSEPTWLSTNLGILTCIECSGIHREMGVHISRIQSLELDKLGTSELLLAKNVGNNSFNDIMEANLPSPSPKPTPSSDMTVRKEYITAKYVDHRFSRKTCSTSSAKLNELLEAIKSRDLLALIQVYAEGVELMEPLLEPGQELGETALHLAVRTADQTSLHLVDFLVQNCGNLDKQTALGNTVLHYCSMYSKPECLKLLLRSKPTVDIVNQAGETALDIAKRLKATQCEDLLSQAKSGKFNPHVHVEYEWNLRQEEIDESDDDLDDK
SMARCA2 activ = increases SMARCA2 function in MMTV reporter cells | actives 1% (n = 370,000) | activation, % at 9.1 µM | MG213 cells, MMTV-luciferase reporter, dexamethasone, overnight | AID 652017; in the data active = activation above about 7.8%;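 note: 0% = vehicle wells and 100% = reference activator wells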
Active calls of the source: *; · = not tested or not shown; ! = repeats disagree.

SMILES	esBAF inh	ARFGAP1 inhibitor	ASAP1 GAP inh	SMARCA2 activ
Cc1ccc(-n2cc(-c3ccccc3)[nH]c2=O)cc1F	50.3*	9.1	-8.4	3.5
CCOc1ncccc1C(=O)N1CCN(c2ccc(C(F)(F)F)cn2)CC1	·	-11.0	-7.9	-4.7
O=C(Nc1ccc(O)cc1)c1cc2ccccc2c(=O)s1	48.9*	4.3	7.5	3.0
C[C@@H]1CCCCO[C@@H](CN(C)C(=O)C2CCCCC2)[C@H](C)CN([C@@H](C)CO)C(=O)c2cc(NC(=O)C3CCCCC3)ccc2O1	10.2	·	·	·
CO[C@@H]1CN(C)C(=O)c2ccc(NC(=O)c3nc4ccccc4s3)cc2OC[C@@H](C)N(Cc2cccnc2)C[C@H]1C	45.9*	·	·	·
Cc1cc2ncn(/N=C/c3cccnc3)c2cc1C	13.5	-3.2	8.1	-6.2
NS(=O)(=O)c1cc(C(=O)Nc2ccc3c(c2)CCC3)ccc1Cl	77.0*	2.4	-6.1	3.3
O=C(CSCC(=O)N1CCOCC1)Nc1nc(-c2ccc3c(c2)OCO3)cs1	53.7*	-4.5	18.2	4.9
COc1ccc(C2=Nn3c(nnc3-c3ccccc3OC)SC2)cc1OC1CCOC1 (configuration not stated)	-5.8	-6.2	1.8	7.6
COc1cccc(C(=O)O/N=C(\N)c2ccc([N+](=O)[O-])cc2)c1	55.2*	-0.3	7.4	-2.3
Cc1ccc(-c2cc(N)n(-c3ccccc3)n2)cc1	·	8.3	15.5	4.3
C[C@@H]1CN([C@@H](C)CO)C(=O)Cc2cc(NC(=O)Cn3cnnn3)ccc2O[C@H]1CN(C)Cc1ccncc1	-1.7	·	·	·
C/C(=N\NC(=O)c1ccccc1C)c1ccc(NC(=O)c2cccs2)cc1	53.2*	7.2	2.4	6.8
COc1cc(O)c2c(=O)cc(-c3ccccc3)oc2c1	50.1*	-5.3	4.7	0.1
CS(=O)(=O)Nc1ccc2c(c1)[C@H]1C[C@H](CC(=O)N3CCCCC3)O[C@@H](CO)[C@H]1O2	-3.6	·	·	·
Cc1nc(NC(=O)c2ccccc2)sc1Cc1ccc2c(c1)OCO2	53.0*	5.9	-1.2	1.6
CCN(Cc1cnn(C)c1)C(=O)c1cc(COc2ccc3c(c2)CCCC3)on1	45.6*	6.7	11.6	5.7
COc1ccccc1C(=O)N1CCN(C(=O)c2oc3c(C)c(C)ccc3c2C)CC1	0.1	19.1	9.2	-1.0
C[C@@H]1CCCCO[C@@H](CN(C)S(=O)(=O)c2cn(C)cn2)[C@@H](C)CN([C@@H](C)CO)C(=O)c2cc(NC(=O)C3CCCCC3)ccc2O1	-1.4	·	·	·
COc1cccc(-c2cc3nc(Nc4ccc(OC)c(OC)c4)n(C)c(=O)c3s2)c1	52.8*	20.6	15.0	1.1
Oc1ccccc1/C=N/Nc1cccc2cccnc12	49.8*	-11.3	7.3	3.4
O=[N+]([O-])c1ccc(COc2cccc3cccnc23)cc1	82.9*	-1.9	2.6	-0.4
CCOC(=S)N/C(=N\S(=O)(=O)c1ccccc1)c1ccccc1	-4.2	-6.4	-1.0	-0.5
Cc1nn(-c2ccc(N3CCCCC3)nn2)c(C)c1CCC(=O)Nc1ccccc1F	17.1	11.4	10.7	-2.4
Oc1ccccc1-c1csc(-c2ccccc2)n1	76.8*	-4.2	10.9	2.0
SMILES	esBAF inh	ARFGAP1 inhibitor	ASAP1 GAP inh	SMARCA2 activ
C[C@@H]1CN([C@@H](C)CO)S(=O)(=O)c2ccc(-c3cccnc3)cc2O[C@H]1CN(C)C(=O)NC1CCCC1	-6.1	·	·	·
CCOC(=O)c1cc(-c2nnc(-c3ccc(Cl)cc3)o2)c(C)nc1C	4.4	-9.5	-0.9	-0.9
C[C@@H]1CN([C@@H](C)CO)C(=O)c2cccc(NS(=O)(=O)c3ccc(Cl)cc3)c2O[C@H]1CN(C)C(=O)NC1CCCCC1	2.3	·	·	·
Cn1nnc(NC(=O)c2ccc(C(C)(C)C)cc2)n1	45.8*	3.6	22.6	5.7
Cc1ccc(S(=O)(=O)N(C)C[C@H]2Oc3ccc(NC(=O)NC(C)C)cc3C(=O)N([C@@H](C)CO)C[C@H]2C)cc1	-1.9	·	·	·
COC(=O)C[C@@H]1C[C@H]2c3cc(NC(=O)c4cccnc4)ccc3O[C@H]2[C@H](CO)O1	-0.6	·	·	·
COc1cc(/C=C2\CCC/C(=C\c3ccc(O)c(OC)c3)C2=O)ccc1O	9.1	18.2	15.1	-3.2
O=C(N[C@@H]1CC[C@@H](CCNC(=O)C2CCOCC2)O[C@@H]1CO)c1ccccn1	5.8	·	·	·
COc1ccc(-c2noc(CSc3nnc(Cc4ccccc4)n3-c3ccc(Cl)cc3)n2)cc1	·	10.0	14.3	-3.6
O=S(=O)(Nc1ccc(Cl)nn1)c1ccccc1	·	-4.7	5.7	-3.9
Cn1c(SCc2ccccc2)nnc1-c1c[nH]c2ccccc12	81.3*	7.8	-8.0	2.3
CC=Cc1ccc2n(c1=O)C[C@H]1[C@H](CO)[C@@H](C(=O)N3CCCCC3)[C@@H]2N1CC1CCCC1 (mixture of isomers)	-4.5	·	·	·
O=C(NC(=S)Nc1ccc2[nH]ncc2c1)c1ccccc1	66.2*	10.3	-2.1	2.0
O=C(Nc1cccc(C(=O)O)c1)Nc1ccccc1Cl	·	2.6	-1.2	5.1
O=C(C1CC1)N1CC[C@@H]2[C@H](CO)Nc3ccc(Br)cc3[C@@H]21	58.0*	·	·	·
O=C(O)c1cccc(N/N=C/c2ccc(OC(F)(F)F)cc2)c1	-21.3	-5.1	-10.9	5.0
NC(=O)c1ccccc1NC(=O)CCc1ccccc1	48.3*	·	·	·
COc1cccc2c(=O)c(C(=O)NCCc3ccccc3)c[nH]c12	54.9*	-3.7	2.3	5.3
Fc1ccccc1NC(=S)N/N=C/c1ccccc1Br	60.4*	0.9	3.8	5.5
CC(C)c1ccc(N(C(=O)c2csnn2)C(C(=O)NC(C)(C)C)c2ccncc2)cc1 (configuration not stated)	57.9*	9.5	10.6	1.8
CCCNC(=O)N1C[C@@H](C)[C@@H](OC)CN(C)C(=O)c2ccc(NS(=O)(=O)CC(F)(F)F)cc2OC[C@@H]1C	-3.7	·	·	·
Cc1ccsc1/C=C1\Oc2cc(O)ccc2C1=O	51.3*	10.9	-3.7	7.2
CCCNC(=O)N1[C@@H]2c3ccc(-c4cccc(OC)c4)c(=O)n3C[C@H]1[C@H](CO)[C@H]2C(=O)NC1CCC1	1.2	·	·	·
Cc1ccc(N2C(=O)[C@@H]3[C@H](C2=O)C2c4ccccc4C=CN2[C@@H]3C(=O)c2ccco2)c(C)c1 (some centres not stated)	-1.1	4.5	12.0	-1.2
COc1ccc(S(=O)(=O)Nc2ccc3c(c2)CC(=O)N([C@H](C)CO)C[C@H](C)[C@@H](CN(C)C(=O)Nc2ccccc2)O3)cc1	0.4	·	·	·
SMILES	esBAF inh	ARFGAP1 inhibitor	ASAP1 GAP inh	SMARCA2 activ
C[C@@H]1CN([C@@H](C)CO)C(=O)c2cc(NC(=O)Nc3ccc(C(F)(F)F)cc3)ccc2O[C@@H]1CN(C)Cc1ccc2c(c1)OCO2	-4.5	·	·	·
c1ccc(-c2onc3cc4c(cc23)OCCO4)cc1	68.4*	6.1	1.4	7.6
Nc1c(C(=O)O)cnc2c(-c3ccc(Cl)cc3)cnn12	46.9*	-5.6	-12.8	2.9
COCC(=O)N(C)C[C@@H]1Oc2ncc(-c3ccc(C#N)cc3)cc2C(=O)N([C@@H](C)CO)C[C@H]1C	-5.0	·	·	·
CC(=O)c1ccc(NC(=O)CN2CCCC2)cc1	49.6*	2.2	3.0	4.5
CCCCSc1nnc(-c2c[nH]c3ccccc23)n1C	72.3*	-5.2	-2.3	3.9
